Reference: ChEMBL document CHEMBL4622985, “Design, Synthesis, and Pharmacological Characterization of Heterobivalent Ligands for the Putative 5-HT2A/mGlu2 Receptor Complex” (J Med Chem, 2020)
pEC50, pIC50, pKi: −log10 of the molar value.

Experiments:
[1] = target: T1, Metabotropic glutamate receptor 2 (Homo sapiens, UniProt Q14416); assay: Positive modulator activity at human mGlu2 receptor expressed in HEK293 cells co-expressing Gqo5 assessed as increase in intracellular Ca2+ mobilization incubated for 1 hr in presence of EC20 glutamate by Fluo-4 dye based fluorescence assay; assay type: functional, cell-based; details: for pEC50: read-out: EC50; for EC50: read-out: pEC50 (converted)
T1 sequence (Q14416 whole entry): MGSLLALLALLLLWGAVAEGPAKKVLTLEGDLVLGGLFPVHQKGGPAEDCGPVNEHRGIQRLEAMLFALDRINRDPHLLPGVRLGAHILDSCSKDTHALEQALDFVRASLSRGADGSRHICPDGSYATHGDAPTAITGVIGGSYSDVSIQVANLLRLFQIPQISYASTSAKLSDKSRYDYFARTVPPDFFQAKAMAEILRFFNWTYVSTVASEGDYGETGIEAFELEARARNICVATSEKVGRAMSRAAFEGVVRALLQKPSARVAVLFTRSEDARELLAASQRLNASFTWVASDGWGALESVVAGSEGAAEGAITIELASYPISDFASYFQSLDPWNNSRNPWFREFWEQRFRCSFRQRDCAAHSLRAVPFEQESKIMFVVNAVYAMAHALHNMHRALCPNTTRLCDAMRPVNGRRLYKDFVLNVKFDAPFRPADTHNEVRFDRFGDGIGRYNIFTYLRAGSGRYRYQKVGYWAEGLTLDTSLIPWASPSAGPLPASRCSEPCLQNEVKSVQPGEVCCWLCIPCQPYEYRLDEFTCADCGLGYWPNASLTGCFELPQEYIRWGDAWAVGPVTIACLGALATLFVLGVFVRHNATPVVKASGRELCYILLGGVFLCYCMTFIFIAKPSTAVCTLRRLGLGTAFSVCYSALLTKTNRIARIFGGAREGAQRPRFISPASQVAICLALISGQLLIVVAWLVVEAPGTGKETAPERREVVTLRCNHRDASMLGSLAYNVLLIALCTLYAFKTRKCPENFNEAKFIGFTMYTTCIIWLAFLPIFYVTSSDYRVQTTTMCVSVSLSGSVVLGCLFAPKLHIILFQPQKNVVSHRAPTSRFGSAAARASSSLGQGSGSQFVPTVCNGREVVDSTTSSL

[2] = target: T2, 5-hydroxytryptamine receptor 2A/Metabotropic glutamate receptor 2 (Homo sapiens, UniProt P28223+Q14416); assay: Agonist activity at human 5HT2A/mGlu2 receptor expressed in HEK293 cells co-expressing Gqo5 assessed as increase in intracellular Ca2+ mobilization incubated for 1 hr by Fluo-4 dye based fluorescence assay; assay type: functional, cell-based; details: for pEC50: read-out: EC50; for EC50: read-out: pEC50 (converted)
T2 sequence (P28223 whole entry): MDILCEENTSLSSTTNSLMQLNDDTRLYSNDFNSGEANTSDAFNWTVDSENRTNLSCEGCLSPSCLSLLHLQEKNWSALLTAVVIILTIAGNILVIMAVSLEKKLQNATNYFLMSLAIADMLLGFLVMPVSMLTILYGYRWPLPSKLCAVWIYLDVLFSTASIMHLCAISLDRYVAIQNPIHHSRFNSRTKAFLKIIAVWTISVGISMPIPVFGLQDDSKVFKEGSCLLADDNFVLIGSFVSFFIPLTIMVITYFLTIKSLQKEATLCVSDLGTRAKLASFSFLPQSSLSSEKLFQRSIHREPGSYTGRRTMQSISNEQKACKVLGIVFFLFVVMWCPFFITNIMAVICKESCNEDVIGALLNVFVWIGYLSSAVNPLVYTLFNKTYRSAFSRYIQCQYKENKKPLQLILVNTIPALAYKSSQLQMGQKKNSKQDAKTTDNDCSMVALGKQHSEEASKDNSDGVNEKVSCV
T2 sequence (Q14416 whole entry): as the sequence (Q14416 whole entry) above

[3] = target: T3, 5-hydroxytryptamine receptor 2A (Homo sapiens, UniProt P28223); assay: Antagonist activity at human 5HT2A receptor expressed in HEK293 cells assessed as inhibition of 5HT-induced intracellular Ca2+ mobilization incubated for 1 hr by Fluo-4 dye based fluorescence assay; assay type: functional, cell-based; details: for pIC50: read-out: IC50
T3 sequence (P28223 whole entry): as the sequence (P28223 whole entry) above

[4] = target: T1, Metabotropic glutamate receptor 2; assay: Agonist activity at human mGlu2 receptor expressed in HEK293 cells co-expressing Gqo5 assessed as increase in intracellular Ca2+ mobilization incubated for 1 hr by Fluo-4 dye based fluorescence assay; assay type: functional, cell-based; details: for pEC50: read-out: EC50; for EC50: read-out: pEC50 (converted)
[5] = target: T2, 5-hydroxytryptamine receptor 2A/Metabotropic glutamate receptor 2; assay: Antagonist activity at human 5HT2A/mGlu2 receptor expressed in HEK293 cells assessed as inhibition of 5HT-induced intracellular Ca2+ mobilization incubated for 1 hr by Fluo-4 dye based fluorescence assay 5HT2A_HUMAN/GRM2_HUMAN P28223/Q14416; assay type: functional, cell-based; details: for pIC50: read-out: IC50; for IC50: read-out: pIC50 (converted)
[6] = target: T2, 5-hydroxytryptamine receptor 2A/Metabotropic glutamate receptor 2; assay: Positive modulator activity at human 5HT2A/mGlu2 receptor expressed in HEK293 cells co-expressing Gqo5 assessed as increase in intracellular Ca2+ mobilization incubated for 1 hr by Fluo-4 dye based fluorescence assay 5HT2A_HUMAN/GRM2_HUMAN P28223/Q14416; assay type: functional, cell-based
[7] = target: T2, 5-hydroxytryptamine receptor 2A/Metabotropic glutamate receptor 2; assay: Antagonist activity at human 5HT2A/mGlu2 receptor expressed in HEK293 cells co-expressing Gqo5 assessed as inhibition of 5HT-induced intracellular Ca2+ mobilization incubated for 1 hr by Fluo-4 dye based fluorescence assay 5HT2A_HUMAN/GRM2_HUMAN P28223/Q14416; assay type: functional, cell-based
[8] = target: T2, 5-hydroxytryptamine receptor 2A/Metabotropic glutamate receptor 2; assay: Displacement of [3H]-ketanserin from human 5HT2A/mGlu2 receptor expressed in HEK293 cell co-expressing Gqo5 membranes incubated for 2 hrs by scintillation counting method; assay type: cell-based; details: for pKi: read-out: Ki
How it was run: (§1)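 Membranes from stable HEK293 lines were homogenized and centrifuged twice at 50.000g, 4 °C, then resuspended in 50 mM Tris-HCl, 10 mM MgCl2, 0.1 mM EDTA, pH 7.4. Competition used fixed [3H]ketanserin ~1.5 nM (1.3−1.8 nM) against varied test compound, with bound/free kept <10%. Incubation ran 2 h at rt with shaking, followed by GF/C filtration. Ki was obtained by Cheng−Prusoff using saturation KD. Three independent experiments, each in duplicate.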

[9] = target: T3, 5-hydroxytryptamine receptor 2A; assay: Displacement of [3H]-ketanserin from human HT2A receptor expressed in HEK293 cell membranes incubated for 2 hrs by scintillation counting method; details: for pKi: read-out: Ki; how it was run: as §1
[10] = target: T2, 5-hydroxytryptamine receptor 2A/Metabotropic glutamate receptor 2; assay: Displacement of [3H]-ketanserin from human 5HT2A/mGlu2 receptor expressed in HEK293 cell membranes incubated for 2 hrs by scintillation counting method; details: for pKi: read-out: Ki; how it was run: as §1
[11] = target: T2, 5-hydroxytryptamine receptor 2A/Metabotropic glutamate receptor 2; assay: Antagonist activity at human 5HT2A/mGlu2 receptor expressed in HEK293 cells co-expressing Gqo5 assessed as inhibition of glutamate-induced intracellular Ca2+ mobilization incubated for 1 hr by Fluo-4 dye based fluorescence assay 5HT2A_HUMAN/GRM2_HUMAN P28223/Q14416; assay type: functional, cell-based

SMILES	pEC50 [1]	pEC50 [2]	pIC50 [3]	pEC50 [4]	EC50 [4] [nM]	pIC50 [5]	pEC50 [6]	pIC50 [7]	pKi [8]	pKi [9]	pKi [10]	pIC50 [11]	EC50 [1] [nM]	EC50 [2] [µM]	IC50 ([3]; read-out: pIC50 (converted)) [nM]	IC50 [5] [nM]	Ki ([10]; read-out: pKi (converted)) [nM]	Ki ([8]; read-out: pKi (converted)) [nM]	Ki ([9]; read-out: pKi (converted)) [nM]
COc1ccccc1C1CCN(c2ccn3c(CC4CC4)nnc3c2Cl)CC1	8.28	6.68	5.89	7.43	35.5	5.00	7.72												
COc1c(OCCOCCOCCOCCOCCOc2ccc(C3CCN(c4ccn5c(CC6CC6)nnc5c4Cl)CC3)cc2)cccc1C(=O)C1CCN(CCc2ccc(F)cc2)CC1	6.29	4.30 to 5.00	6.35	5.80		6.00		5.62	6.49	6.89	6.74	5.72							
COc1c(OCCOCCOCCOCCOCCOCCOCCOCCOCCOCCOCCOCCOc2ccc(C3CCN(c4ccn5c(CC6CC6)nnc5c4Cl)CC3)cc2)cccc1C(=O)C1CCN(CCc2ccc(F)cc2)CC1	6.32	4.30 to 5.00	6.28	5.60		5.80		6.42	6.77	6.70	6.77	6.15							
COCCOc1cccc(C(=O)C2CCN(CCc3ccc(F)cc3)CC2)c1OC	< 4.30	< 4.30	8.03	< 4.30	> 50100	7.80		7.64	7.89	8.52	8.19	7.54	> 50100	> 50.1					
COc1cccc(C(=O)C2CCN(CCc3ccc(F)cc3)CC2)c1OC	< 4.30	< 4.30	9.09	< 4.30	> 50100	8.21		8.27	8.06	9.28	8.52	7.62	> 50100	> 50.1					
COc1c(OCCOCCOCCOCCOCCOCCOc2ccc(C3CCN(c4ccn5c(CC6CC6)nnc5c4Cl)CC3)cc2)cccc1C(=O)C1CCN(CCc2ccc(F)cc2)CC1	6.28	4.30 to 5.00	6.57	5.92		6.29		6.38	6.72	7.00	6.92	6.05							
COc1c(OCCOCCOCCOCCOc2ccc(C3CCN(c4ccn5c(CC6CC6)nnc5c4Cl)CC3)cc2)cccc1C(=O)C1CCN(CCc2ccc(F)cc2)CC1	6.48	4.30 to 5.00	6.55	6.26		5.77		6.10	6.96	7.48	7.00	6.00			288	1550			
COc1c(OCCOCCOCCOCCOCCOCCOCCOCCOCCOCCOc2ccc(C3CCN(c4ccn5c(CC6CC6)nnc5c4Cl)CC3)cc2)cccc1C(=O)C1CCN(CCc2ccc(F)cc2)CC1	6.49	4.30 to 5.00	6.52	5.92		6.52		6.85	6.92	7.10	7.15	5.92				309	72.4		
COc1c(OCCOCCOCCOc2ccc(C3CCN(c4ccn5c(CC6CC6)nnc5c4Cl)CC3)cc2)cccc1C(=O)C1CCN(CCc2ccc(F)cc2)CC1	6.49	4.30 to 5.00	5.92	6.05		5.10		5.00	5.98	6.44	6.08	5.28							
COc1c(OCCOCCOCCOCCOCCOCCOCCOCCOc2ccc(C3CCN(c4ccn5c(CC6CC6)nnc5c4Cl)CC3)cc2)cccc1C(=O)C1CCN(CCc2ccc(F)cc2)CC1	6.29	4.30 to 5.00	6.39	5.80		6.57		6.33	6.80	6.96	6.92	6.18						132	120
COc1c(O)cccc1C(=O)C1CCN(CCc2ccc(F)cc2)CC1	< 4.30	< 4.30	7.96	< 4.30	> 50100	8.04		7.66				7.64	> 50100	> 50.1					
